Experiment [1] concerns Mus musculus. Briefly: in vivo antimalarial activity against Plasmodium berghei infected mice (Mus musculus) on oral administration. The format is functional. Summed up:
(§1)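 Mice infected with P. berghei NK 65. Compounds were prepared in olive oil at various concentrations and given orally to groups of five mice once daily on days 0–3, starting on the day of infection. Parasitemia was read on day 4, and ED50/ED90 were derived by the earlier protocol.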

Experiment [2] relates to Mus musculus. Briefly: in vivo antimalarial activity against Plasmodium berghei infected mice (Mus musculus) on intraperitoneal administration. The format is functional. As to conditions: ip. Summed up: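 Mice infected with P. berghei NK 65. Compounds were prepared in olive oil at various concentrations and injected intraperitoneally into groups of five mice once daily on days 0–3, starting on the day of infection. Parasitemia was measured on day 4, and ED50/ED90 were calculated by the earlier protocol.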

Experiment [3] concerns Mus musculus. Briefly: In vivo antimalarial activity against Plasmodium berghei infected mice (Mus musculus) on oral administration. The experiment is classed as functional. Summed up:
as §1

Experiment [4] can be described thus: Mean of EC50 value for FM3A cells/ mean of EC50 value for Plasmodium falciparum. The format is functional. Summed up: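 Selectivity is the mean EC50 against FM3A mouse mammary tumor cells divided by the mean EC50 against P. falciparum FCR-3.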
The next experiment has as its system Plasmodium falciparum. The experiment can be described thus: In vitro antimalarial activity for Plasmodium falciparum. The format is functional, organism-based. Summed up:
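Chloroquine-sensitive P. falciparum FCR-3 strain cultured in vitro; EC50 determined.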

The subject of a further experiment is FM3A. The experiment can be described thus: in vitro cytotoxicity against mouse mammary tumor in cell culture. The experiment is classed as functional, cell-based. Summed up:
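Mouse mammary tumor FM3A cells in culture, used as a mammalian cytotoxicity control; EC50 determined.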

Broadly, the ED50 is the midpoint of the dose-response relation. By EC50 is commonly meant the concentration giving half of the maximal effect. Lower therefore signals higher potency in that assay.

Take `C[C@@H]1CC[C@H]2[C@@H](C)C(=O)O[C@@H]3O[C@@]4(C)CC[C@@H]1[C@]32OO4` [ARTEMISININ]: the ED90 came to 89 mg/kg in the experiment on Mus musculus [1] and 32 mg/kg in the experiment with Mus musculus [2]. Moreover, the ED50 with Mus musculus [2] turned out to be 5 mg/kg; in the experiment on Mus musculus [3], 13 mg/kg. For the same compound, in experiment [4], the Selectivity came to 1000. For the same compound, in the experiment with Plasmodium falciparum, the EC50 was found to be 10 nM.
As to `CC(C)(C)C1CCC2(CC1)OOCCCOO2`, the ED90 in the experiment on Mus musculus [1] was 84 mg/kg; in the experiment on Mus musculus [2], 30 mg/kg. Also, the ED50 was 15 mg/kg with Mus musculus [2] and 52 mg/kg in the experiment on Mus musculus [3]. In addition, the figures for the EC50 in the experiment on FM3A and in the experiment with Plasmodium falciparum were 30 µM and 3 nM, respectively. In addition, the Selectivity in experiment [4] was found to be 10000.
For `CCCCCCC1(CCCCCC)OOCCCOO1`, in the experiment on Mus musculus [2], the ED50 is 60 mg/kg and the ED90 came out at 91 mg/kg. In the experiment on FM3A, this compound had an EC50 of 19 µM. For the same compound, the Selectivity in experiment [4] is given as 95. For the same compound, the EC50 with Plasmodium falciparum stood at 200 nM.
For the compound `C1CCCCCC2(CCCCC1)OOCCCCCCOO2`, in the experiment on Mus musculus [2], it took a dose of 160 mg/kg to reach the 50% effect level (ED50) and the ED90 is above 200 mg/kg. The compound further displayed a concentration giving a half-maximal response (EC50) in the experiment on FM3A of 16 µM. In experiment [4], this compound showed a Selectivity of 1600. Besides, a half-maximal response in the experiment on Plasmodium falciparum (EC50) required 10 nM.
Consider `C1CCCCCC2(CCCCC1)OOCCCOO2`, for which the ED90 in the experiment with Mus musculus [1] turned out to be 40 mg/kg; in the experiment with Mus musculus [2] it was 20 mg/kg. The ED50 with Mus musculus [2] amounted to 12 mg/kg; in the experiment on Mus musculus [3] it was 20 mg/kg. The values for the EC50 in the experiment on FM3A and in the experiment on Plasmodium falciparum were 8 µM and 25 nM, respectively. In addition, in experiment [4], the Selectivity was found to be 320.
With `C1CCCCCC2(CCCCC1)OOCCCCOO2`, in the experiment on Mus musculus [2], the ED50 was 48 mg/kg and the ED90 worked out at 65 mg/kg. In the experiment on FM3A, the response was half-maximal at 17 µM (EC50). In experiment [4], the Selectivity was found to be 170. In addition, the EC50 in the experiment with Plasmodium falciparum is 100 nM.
On to `C1CCCCCC2(CCCCC1)OOCCCCCOO2`, for which the EC50 in the experiment on FM3A is 12 µM; in the experiment on Plasmodium falciparum it was 280 nM. The Selectivity in experiment [4] is given as 43.
`C1COOC2(OOC1)C1CC3CC(C1)CC2C3` showed an ED50 in the experiment with Mus musculus [2] of 100 mg/kg. In addition, the results for the EC50 with FM3A and with Plasmodium falciparum were 58 µM and 50 nM, respectively. In experiment [4], this compound had a Selectivity of 1160.
As to `CCCCCC1(CCCCC)OOCCCOO1`, the median effective dose (ED50) in the experiment with Mus musculus [2] stood at 30 mg/kg. This compound also registered an ED90 with Mus musculus [2] of 58 mg/kg. Besides, the EC50 is 34 µM in the experiment on FM3A and 310 nM in the experiment on Plasmodium falciparum. The compound further registered a Selectivity in experiment [4] of 110.
Consider `C1CCCCCC2(CCCCC1)OOCCCCCCCCOO2`, for which the EC50 in the experiment on FM3A worked out at 29 µM; in the experiment on Plasmodium falciparum it was 1700 nM. In experiment [4], this compound registered a Selectivity of 17.

These data come from ChEMBL document CHEMBL1134771, “Synthesis and antimalarial activity of novel medium-sized 1,2,4,5-tetraoxacycloalkanes” (J Med Chem, 2001).
